In ChEMBL document CHEMBL1132453, “Heteroarotinoids inhibit head and neck cancer cell lines in vitro and in vivo through both RAR and RXR retinoic acid receptors” (J Med Chem, 1999):

What was measured:
SCC-2 (Homo sapiens) [1] = assay: Inhibition of SCC-2 cell proliferation; design: concentration or dose not given beside the values
SCC-38 (Homo sapiens) [2] = assay: Inhibition of SCC-38 cell proliferation; design: concentration or dose not given beside the values
[3] = target: T1, Retinoic acid receptor beta (Homo sapiens, UniProt P10826); assay: Transcriptional activation in CV-1 cells expressing human Retinoic acid receptor RAR beta; type: cell-based
T1 sequence (P10826 whole entry): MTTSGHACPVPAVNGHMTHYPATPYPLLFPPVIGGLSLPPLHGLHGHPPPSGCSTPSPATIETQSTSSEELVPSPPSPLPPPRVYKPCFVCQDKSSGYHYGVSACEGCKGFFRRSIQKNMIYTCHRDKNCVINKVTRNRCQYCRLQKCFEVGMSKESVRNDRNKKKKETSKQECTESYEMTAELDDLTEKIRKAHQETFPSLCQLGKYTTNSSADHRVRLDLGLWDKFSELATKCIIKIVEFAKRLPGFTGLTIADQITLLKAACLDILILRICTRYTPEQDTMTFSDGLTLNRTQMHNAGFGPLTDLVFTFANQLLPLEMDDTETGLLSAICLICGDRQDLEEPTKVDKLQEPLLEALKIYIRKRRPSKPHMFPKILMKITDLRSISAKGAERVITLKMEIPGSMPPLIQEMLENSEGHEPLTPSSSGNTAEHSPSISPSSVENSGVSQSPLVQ
Procedure, shortened: (§1)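 CV-1 cells were plated at 7.5 × 10^4/well and transfected 24 h later (FuGENE6). Each well got a receptor vector (human RARα/β/γ in pECE or mouse RXRα/β/γ in pSG5), a βRARE-tk-CAT reporter and a β-actin-βGal control. After 16-18 h, ligand was added in 10-fold steps from 10^-10 to 10^-5 M (0.01% DMSO) for 24 h. CAT was measured by ELISA and normalised to βGal. Triplicates, repeated at least twice.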

[4] = target: T2, Retinoic acid receptor RXR-gamma (Mus musculus, UniProt P28705); assay: Transcriptional activation of CV-1 cells expressing murine Retinoid X receptor RXR gamma; type: cell-based
T2 sequence (P28705 whole entry): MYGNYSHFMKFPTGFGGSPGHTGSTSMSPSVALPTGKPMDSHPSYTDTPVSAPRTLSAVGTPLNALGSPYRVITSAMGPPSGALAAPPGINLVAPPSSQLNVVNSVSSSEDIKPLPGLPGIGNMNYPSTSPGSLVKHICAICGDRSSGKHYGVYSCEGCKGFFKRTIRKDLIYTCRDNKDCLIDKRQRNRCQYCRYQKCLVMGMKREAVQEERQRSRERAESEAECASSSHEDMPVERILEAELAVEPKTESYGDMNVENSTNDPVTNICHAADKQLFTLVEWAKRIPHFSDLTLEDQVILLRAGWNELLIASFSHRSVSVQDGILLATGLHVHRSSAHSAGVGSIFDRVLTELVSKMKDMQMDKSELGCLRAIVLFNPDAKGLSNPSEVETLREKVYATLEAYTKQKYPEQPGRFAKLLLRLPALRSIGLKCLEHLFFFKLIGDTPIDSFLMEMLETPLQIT
Procedure, shortened: as §1

[5] = target: T3, Retinoic acid receptor alpha (Homo sapiens, UniProt P10276); assay: Transcriptional activation in CV-1 cells expressing human Retinoic acid receptor RAR alpha; type: cell-based
T3 sequence (P10276 whole entry): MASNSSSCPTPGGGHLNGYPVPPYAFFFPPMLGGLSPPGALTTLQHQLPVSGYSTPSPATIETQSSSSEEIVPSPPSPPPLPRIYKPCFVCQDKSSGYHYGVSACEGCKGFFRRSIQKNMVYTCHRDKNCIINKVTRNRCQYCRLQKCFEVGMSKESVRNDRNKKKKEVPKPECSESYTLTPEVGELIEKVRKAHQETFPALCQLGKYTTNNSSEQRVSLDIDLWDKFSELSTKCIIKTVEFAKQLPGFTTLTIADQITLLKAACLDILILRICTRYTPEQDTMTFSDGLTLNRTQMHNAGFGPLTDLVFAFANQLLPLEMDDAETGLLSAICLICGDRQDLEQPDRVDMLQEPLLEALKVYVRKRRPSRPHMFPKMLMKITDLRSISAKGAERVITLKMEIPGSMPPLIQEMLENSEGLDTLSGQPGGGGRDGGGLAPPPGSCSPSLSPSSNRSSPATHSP
Procedure, shortened: as §1

[6] = target: T4, Retinoic acid receptor gamma (Homo sapiens, UniProt P13631); assay: Transcriptional activation in CV-1 cells expressing human Retinoic acid receptor RAR gamma; type: cell-based
T4 sequence (P13631 whole entry): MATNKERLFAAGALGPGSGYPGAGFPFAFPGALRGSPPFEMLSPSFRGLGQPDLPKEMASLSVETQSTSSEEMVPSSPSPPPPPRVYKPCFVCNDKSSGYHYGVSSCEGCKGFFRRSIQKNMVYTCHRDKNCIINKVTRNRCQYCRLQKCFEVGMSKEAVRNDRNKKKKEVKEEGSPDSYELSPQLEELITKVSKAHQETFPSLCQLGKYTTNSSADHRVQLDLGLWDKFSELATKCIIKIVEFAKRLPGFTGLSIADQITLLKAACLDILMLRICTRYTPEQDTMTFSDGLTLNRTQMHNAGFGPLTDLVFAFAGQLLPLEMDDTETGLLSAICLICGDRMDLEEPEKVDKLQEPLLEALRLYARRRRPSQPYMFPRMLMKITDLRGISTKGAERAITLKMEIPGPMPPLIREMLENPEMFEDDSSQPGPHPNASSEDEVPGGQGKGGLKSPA
Procedure, shortened: as §1

[7] = target: T5, Retinoic acid receptor RXR-alpha (Mus musculus, UniProt P28700); assay: Transcriptional activation of CV-1 cells expressing murine Retinoid X receptor RXR alpha; type: cell-based
T5 sequence (P28700 whole entry): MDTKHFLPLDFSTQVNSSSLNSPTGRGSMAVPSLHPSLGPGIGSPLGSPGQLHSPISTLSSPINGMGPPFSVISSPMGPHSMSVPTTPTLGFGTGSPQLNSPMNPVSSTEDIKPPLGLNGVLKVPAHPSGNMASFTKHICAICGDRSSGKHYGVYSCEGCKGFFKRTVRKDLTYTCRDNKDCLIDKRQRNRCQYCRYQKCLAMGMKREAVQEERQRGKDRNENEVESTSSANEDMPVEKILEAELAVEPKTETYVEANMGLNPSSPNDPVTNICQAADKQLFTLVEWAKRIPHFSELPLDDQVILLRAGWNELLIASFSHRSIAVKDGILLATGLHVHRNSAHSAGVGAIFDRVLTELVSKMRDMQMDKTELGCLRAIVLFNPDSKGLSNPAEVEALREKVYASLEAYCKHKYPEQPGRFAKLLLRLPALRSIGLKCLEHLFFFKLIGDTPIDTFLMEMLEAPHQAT
Procedure, shortened: as §1

[8] = target: T6, Retinoic acid receptor RXR-beta (Mus musculus, UniProt P28704); assay: Transcriptional activation of CV-1 cells expressing murine Retinoid X receptor RXR beta; type: cell-based
T6 sequence (P28704 whole entry): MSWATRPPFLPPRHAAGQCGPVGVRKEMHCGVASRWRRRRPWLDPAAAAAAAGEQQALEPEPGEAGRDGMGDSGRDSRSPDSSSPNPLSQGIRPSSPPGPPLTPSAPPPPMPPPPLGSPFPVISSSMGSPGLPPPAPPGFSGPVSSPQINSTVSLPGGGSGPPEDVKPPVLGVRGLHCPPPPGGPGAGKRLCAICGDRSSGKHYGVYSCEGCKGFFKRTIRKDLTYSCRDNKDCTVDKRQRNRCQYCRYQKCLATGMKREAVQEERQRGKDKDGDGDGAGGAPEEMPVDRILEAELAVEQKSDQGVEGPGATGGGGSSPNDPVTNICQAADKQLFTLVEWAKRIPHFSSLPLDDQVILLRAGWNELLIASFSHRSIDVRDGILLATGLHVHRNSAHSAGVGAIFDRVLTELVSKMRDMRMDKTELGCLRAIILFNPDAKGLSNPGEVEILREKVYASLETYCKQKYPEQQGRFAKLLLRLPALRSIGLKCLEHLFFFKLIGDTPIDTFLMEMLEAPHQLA
Procedure, shortened: as §1

SCC-2 (Homo sapiens) [9] = assay: Inhibition of SCC-2 cell proliferation
SCC-38 (Homo sapiens) [10] = assay: Inhibition of SCC-38 cell proliferation

Row | SMILES | Inhibition (SCC-2 (Homo sapiens) [1]) | Inhibition (SCC-38 (Homo sapiens) [2]) | other results
1 | CCOC(=O)c1ccc(OC(=O)c2ccc3c(c2)C(C)(C)CCN3C(C)C)cc1 | 5% | 15% | –
2 | C/C(=C\c1ccc(C(=O)O)cc1)c1ccc2c(c1)C(C)(C)CO2 | 1% | 1% | –
3 | CCCCCCCCC1CCc2cc(/C(C)=C/c3ccc(C(=O)OCC)cc3)ccc2S1 (centres undefined) | 10% | 17% | –
4 | CCOC(=O)c1ccc(OC(=O)c2ccc3c(c2)C(C)(C)CCO3)cc1 | -6% | 13% | –
5 | COC(=O)c1ccc(C(=O)Oc2c(C)cc3c(c2C)C(C)(C)C=C(C)O3)cc1 | 15% | -8% | –
6 | COC(=O)c1ccc(N(OC)C(=O)c2ccc3c(c2)C(C)(C)CCO3)cc1 | 3% | 17% | –
7 | COC(=O)c1ccc(C(=O)Oc2c(C)cc3c(c2C)C(C)(C)CC(C)(C)O3)cc1 | -1% | 9% | –
8 | CCOC(=O)c1ccc(OC(=O)c2cc3c(cc2OC)C(C)(C)COC3(C)C)cc1 | 52% | 6% | –
9 | CCOC(=O)c1ccc(OC(=O)c2cc3c(cc2OC)C(C)(C)CCC3(C)C)cc1 | 15% | 12% | –
10 | COC(=O)c1ccc(C(=O)Nc2ccc3c(c2)C(C)(C)CC(C)(C)S3)cc1 | – | – | EC50 [3]: 1 µM; EC50 [4]: 0.302 µM; EC50 [5]: 0.225 µM; EC50 [6]: 0.152 µM; EC50 [7]: 0.084 µM; EC50 [8]: 1 µM; Inhibition (SCC-2 (Homo sapiens) [9]): 64%; Inhibition (SCC-38 (Homo sapiens) [10]): 37%
11 | CCOC(=O)/C=C(C)/C=C/C=C(\C)c1ccc2c(c1)OCCO2 | -33% | -2% | –
12 | CCOC(=O)c1ccc(OC(=O)c2cc3c(cc2C)N(C)CCC3(C)C)cc1 | 9% | 7% | –
13 | CC1(C)CCOc2ccc(C(=O)Oc3ccc(/C=N/N=C(/N)S)cc3)cc21 | 19% | 18% | EC50 [3]: > 10 µM; EC50 [4]: 1.9 µM; EC50 [5]: > 10 µM; EC50 [6]: > 10 µM; EC50 [7]: 0.294 µM; EC50 [8]: 0.084 µM
14 | CC(/C=C/C=C(\C)c1ccc2c(c1)C(C)(C)CCS2)=C\C(=O)O | 2% | 1% | –
15 | CCOC(=O)c1ccc(OC(=O)c2ccc3c(c2)C(C)(C)CCN3C)cc1 | 12% | 13% | –
16 | CC1=C(/C=C/C(C)=C\C=C\C(C)=C\C(=O)O)C(C)(C)CCC1 [ALITRETINOIN] | 13% | 10% | –
